Where two headings read alike, the source gives them in different places.
Experiments:
[1] = format: in vivo, human; conditions: for CL renal / AUC(0-inf) / Cmax / Tmax / AUC(0-t) / CL/F / Vd/F / half-life / k el: human, 20 mg; for CL renal: plasma and urine, CLR; for AUC(0-inf) / Cmax / Tmax / AUC(0-t) / CL/F / Vd/F / half-life / k el: plasma; for AUC(0-t): AUClast, fasted, n = 6; for CL/F: CLP/F; for Vd/F: Vz/F; for half-life: t½β; for k el: λz
In short: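 Single oral 20 mg tablet given fasted (8–10 h) to groups of six subjects stratified by iothalamate GFR (>80, 50–80, 30–50, ≤30 mL/min/1.73 m2). Heparinised blood was drawn pre-dose and 0.25–72 h post-dose; plasma was spun at 1,500×g, 4–8 °C, then frozen. AUClast used the trapezoidal rule, AUC∞ = AUClast + Clast/ke, and CLP/F = dose/AUC∞. Ratios to the healthy group came from ln-transformed ANOVA least-squares means with 90 % CI.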

[2] = Urine concentrations / urinary excretion of bilastine after a single oral dose; format: in vivo, human; conditions: for Urine concentrations of bilastine: mean ± SD
In short: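 Subjects were grouped by iothalamate GFR (n = 6 each) and received one fasted oral 20 mg tablet. Urine was pooled over 0–12, 12–24, 24–48 and 48–72 h post-dose and kept refrigerated during each interval. Total volume was measured per interval, and aliquots were stored at −20 °C. Ae is the total unchanged drug over the whole collection, and CLR = Ae/AUC over a defined period.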

Safety evaluations = format: in vivo, human
In short: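 Four groups (n = 6) were assigned by iothalamate GFR: >80, 50–80, 30–50 and ≤30 mL/min/1.73 m2. Each subject took one oral 20 mg tablet with 200 mL water after an 8–10 h fast. ECG (12-lead) was recorded pre-dose, 1 and 24 h, with QTcF and QTcB. Vital signs were taken daily. Hematology, biochemistry and urinalysis were done at screening, pre-dose and 72 h. AEs were coded by MedDRA 11.0, and results summarised descriptively.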

histamine H1 receptor = conditions: animal tissues with a high density of H1 receptors; cited from earlier work
[3] = system: 30 other receptors (including muscarinic receptors); conditions: at a high concentration; cited from earlier work
[4] = system: histamine receptor subtypes H2, H3, and H4; conditions: at a high concentration; cited from earlier work
[5] = system: human breast cancer resistance protein (BCRP); conditions: cited from earlier work
[6] = system: organic anion transporter 1 (OAT1); conditions: cited from earlier work
[7] = system: organic anion transporter 3 (OAT3); conditions: cited from earlier work
[8] = system: organic cation transporter 2 (OCT2); conditions: cited from earlier work
[9] = single 80 mg oral dose; 95 % CI 3,174.7–6278.4; cited from earlier work
[10] = compared among the renal impairment groups; cited from earlier work
[11] = doses up to 40 mg; cited from earlier work
[12] = cited from earlier work
[13] = group 2: mild vs group 1: healthy
[14] = group 3: moderate vs group 1: healthy
[15] = group 4: severe vs group 1: healthy
[16] = po, Group 1: healthy, single oral 20 mg, mean ± SD
[17] = po, Group 2: mild, single oral 20 mg, mean ± SD
[18] = po, Group 3: moderate, single oral 20 mg, mean ± SD
[19] = po, Group 4: severe, single oral 20 mg, mean ± SD
[20] = oral, geometric LS mean, Test group 2: mild, ANOVA
[21] = oral, geometric LS mean, Test group 4: severe, ANOVA

CCOCCn1c(C2CCN(CCc3ccc(C(C)(C)C(=O)O)cc3)CC2)nc2ccccc21 [bilastine, 2-[4-(2-(4-(1-(2-ethoxyethyl)-1H-benzimidazol-2-yl)piperidin-1-yl)ethyl)phenyl]-2-methylpropionic acid]
Clast ([1]; Group 1: healthy, single oral 20 mg, mean ± SD): 0.3 ± 0.1 ng/mL
Clast ([1]; Group 2: mild, single oral 20 mg, mean ± SD): 0.8 ± 0.3 ng/mL
Clast ([1]; Group 3: moderate, single oral 20 mg, mean ± SD): 0.4 ± 0.1 ng/mL
Clast ([1]; Group 4: severe, single oral 20 mg, mean ± SD): 1.5 ± 1.1 ng/mL
amount in the plasma after 24 h relative to Cmax ([1]; all the groups, single oral 20 mg): less than 5 % of the Cmax
AUClast, geometric mean ratio [1, 13]: 1.34
AUC∞, geometric mean ratio [1, 13]: 1.36
Cmax, geometric mean ratio [1, 13]: 1.24
tmax, difference of median values [1, 13]: 0.00
AUClast, geometric mean ratio [1, 14]: 1.94
AUC∞, geometric mean ratio [1, 14]: 1.94
Cmax, geometric mean ratio [1, 14]: 2.00
tmax, difference of median values [1, 14]: 0.75
AUClast, geometric mean ratio [1, 15]: 2.11
AUC∞, geometric mean ratio [1, 15]: 2.15
Cmax, geometric mean ratio [1, 15]: 1.59
tmax, difference of median values [1, 15]: 0.00
CL renal [1, 16]: 145 mL/min
CL renal [1, 17]: 116 mL/min
CL renal [1, 18]: 91.5 mL/min
CL renal [1, 19]: 67.2 mL/min
AUC(0-inf) [1, 20]: 959 ng·h/mL
AUC(0-inf) [1, 21]: 1510 ng·h/mL
Cmax [1, 20]: 167 ng/mL
Cmax [1, 21]: 214 ng/mL
Tmax ([1]; oral, median, Reference (group 1: healthy)): 1.5 h
Tmax ([1]; oral, median, Test group 2: mild): 1.5 h
Tmax ([1]; oral, median, Test group 3: moderate): 2.25 h
Tmax ([1]; oral, median, Test group 4: severe): 1.5 h
AUC(0-t) ([1]; po, Group 1: healthy (GFR >80), single oral 20 mg, mean ± SD): 733 ± 260 ng·h/mL
AUC(0-t) ([1]; po, Group 2: mild renal insufficiency (GFR 50–80), single oral 20 mg, mean ± SD): 947 ± 148 ng·h/mL
AUC(0-t) ([1]; po, Group 3: moderate renal insufficiency (GFR 30–50), single oral 20 mg, mean ± SD): 1380 ng·h/mL
AUC(0-t) ([1]; po, Group 4: severe renal insufficiency (GFR ≤30), single oral 20 mg, mean ± SD): 1650 ng·h/mL
AUC(0-inf) [1, 16]: 737 ± 261 ng·h/mL
AUC(0-inf) [1, 17]: 967 ± 140 ng·h/mL
AUC(0-inf) [1, 18]: 1380 ng·h/mL
AUC(0-inf) [1, 19]: 1710 ng·h/mL
CL/F [1, 16]: 495 mL/min
CL/F [1, 17]: 351 mL/min
CL/F [1, 18]: 248 mL/min
CL/F [1, 19]: 271 mL/min
Cmax [1, 16]: 144 ± 57.8 ng/mL
Cmax [1, 17]: 172 ± 45 ng/mL
Cmax [1, 18]: 271 ± 30.4 ng/mL
Cmax [1, 19]: 229 ± 81.8 ng/mL
Vd/F [1, 16]: 383 ± 122 L
Vd/F [1, 17]: 462 ± 244 L
Vd/F [1, 18]: 223 ± 55.7 L
Vd/F [1, 19]: 351 ± 193 L
Tmax ([1]; po, Group 1: healthy, single oral 20 mg, median (range)): 1.5 h
Tmax ([1]; po, Group 2: mild, single oral 20 mg, median (range)): 1.5 h
Tmax ([1]; po, Group 3: moderate, single oral 20 mg, median (range)): 2.25 h
Tmax ([1]; po, Group 4: severe, single oral 20 mg, median (range)): 1.5 h
half-life [1, 16]: 9.26 ± 2.79 h
half-life [1, 17]: 15.1 ± 7.66 h
half-life [1, 18]: 10.5 ± 2.34 h
half-life [1, 19]: 18.4 ± 11.4 h
k el [1, 16]: 2.21e-05 s⁻¹
k el [1, 17]: 1.65e-05 s⁻¹
k el [1, 18]: 1.92e-05 s⁻¹
k el [1, 19]: 1.39e-05 s⁻¹
Urine concentrations of bilastine ([2]; 0–12 h, Group 1: healthy, single oral 20 mg): 4,387.5 ± 3,358.4 ng/mL
Urine concentrations of bilastine ([2]; 0–12 h, Group 2: mild): 4,824.1 ± 2,073.0 ng/mL
Urine concentrations of bilastine ([2]; 0–12 h, Group 3: moderate): 7,184.3 ± 3,843.4 ng/mL
Urine concentrations of bilastine ([2]; 0–12 h, Group 4: severe): 3,469.8 ± 2,066.2 ng/mL
Urine concentrations of bilastine ([2]; 12–24 h, Group 1: healthy): 531.7 ± 342.0 ng/mL
Urine concentrations of bilastine ([2]; 12–24 h, Group 2: mild): 597.7 ± 159.2 ng/mL
Urine concentrations of bilastine ([2]; 12–24 h, Group 3: moderate): 472.9 ± 221.9 ng/mL
Urine concentrations of bilastine ([2]; 12–24 h, Group 4: severe): 813.0 ± 567.5 ng/mL
Urine concentrations of bilastine ([2]; 24–48 h, Group 1: healthy): 103.4 ± 38.6 ng/mL
Urine concentrations of bilastine ([2]; 24–48 h, Group 2: mild): 159.3 ± 43.3 ng/mL
Urine concentrations of bilastine ([2]; 24–48 h, Group 3: moderate): 126.7 ± 81.1 ng/mL
Urine concentrations of bilastine ([2]; 24–48 h, Group 4: severe): 260.4 ± 212.1 ng/mL
Urine concentrations of bilastine ([2]; 48–72 h, Group 1: healthy): 20.9 ± 10.0 ng/mL
Urine concentrations of bilastine ([2]; 48–72 h, Group 2: mild): 49.3 ± 40.7 ng/mL
Urine concentrations of bilastine ([2]; 48–72 h, Group 3: moderate): 30.3 ± 7.4 ng/mL
Urine concentrations of bilastine ([2]; 48–72 h, Group 4: severe): 97.8 ± 69.3 ng/mL
time by which urinary excretion was essentially complete ([2]; single oral 20 mg, most excreted in the first 12 h): up to 72 h
tolerability (Safety evaluations; 20 mg oral dose, healthy and renally impaired subjects): well-tolerated
subjects with outlier ECG results (Safety evaluations; all 24 subjects, single oral 20 mg): 20.8%
subjects with outlier ECG results (Safety evaluations; each of the mild, moderate, and severe impairment groups): 16.7%
subjects with outlier ECG results (Safety evaluations; healthy group): 33.3%
mean blood glucose concentration (Safety evaluations; mildly impaired group, end of study, reference range 60–115 mg/dL): 120.8 mg/dL
affinity for H1 receptors relative to cetirizine (histamine H1 receptor): three times higher
affinity for H1 receptors relative to fexofenadine (histamine H1 receptor): five times higher
affinity for 30 other receptors [3]: does not show affinity
affinity for histamine receptor subtypes H2, H3, and H4 [4]: does not show affinity
substrate of BCRP [5]: not a substrate
substrate of OAT1 [6]: not a substrate
substrate of OAT3 [7]: not a substrate
substrate of OCT2 [8]: not a substrate
AUC∞, mean estimated exposure (safety margin) [9]: 4,225.6 ng·h/mL
plasma protein binding [10]: comparable values were found among the renal impairment groups
sedative or psychomotor effects [11]: No sedative or psychomotor effects were detected
metabolism [12]: not metabolized
